This is an account of results in ChEMBL document CHEMBL3286090, “Cryptocaryol Structure-Activity Relationship Study of Cancer Cell Cytotoxicity and Ability to Stabilize PDCD4” (ACS Med Chem Lett, 2014).

The source made the active and inactive calls. The calls are words filed in the database; no cut-off is given here. Bounds are passed on as bounds.

In assay [1] the test system is MCF7. Description: Cytotoxicity against human MCF7 cells after 72 hrs by MTT assay. It counts as functional, cell-based. Particulars: MCF7, 72 h. The gist of the method:
(§1)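 Cancer cell lines exposed to compound over a concentration range; viability read by MTT; IC50 in μM derived from dose-response.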
(In general: Tetrazolium dyes change colour on reduction, which living cells bring about.)

Assay [2] concerns HT-29. Briefly: Cytotoxicity against human HT-29 cells after 72 hrs by MTT assay. The note with it: HT-29, 72 h. The class given is functional, cell-based. The gist of the method: as §1
A short description of assay [3]: Cytotoxicity against human H460 cells after 72 hrs by MTT assay. It counts as functional, cell-based. Particulars: NCI-H460, 72 h. Put shortly:
as §1

The target in assay [4] is T1, Programmed cell death protein 4 (Homo sapiens) (UniProt Q53EL6).
T1 sequence (whole entry): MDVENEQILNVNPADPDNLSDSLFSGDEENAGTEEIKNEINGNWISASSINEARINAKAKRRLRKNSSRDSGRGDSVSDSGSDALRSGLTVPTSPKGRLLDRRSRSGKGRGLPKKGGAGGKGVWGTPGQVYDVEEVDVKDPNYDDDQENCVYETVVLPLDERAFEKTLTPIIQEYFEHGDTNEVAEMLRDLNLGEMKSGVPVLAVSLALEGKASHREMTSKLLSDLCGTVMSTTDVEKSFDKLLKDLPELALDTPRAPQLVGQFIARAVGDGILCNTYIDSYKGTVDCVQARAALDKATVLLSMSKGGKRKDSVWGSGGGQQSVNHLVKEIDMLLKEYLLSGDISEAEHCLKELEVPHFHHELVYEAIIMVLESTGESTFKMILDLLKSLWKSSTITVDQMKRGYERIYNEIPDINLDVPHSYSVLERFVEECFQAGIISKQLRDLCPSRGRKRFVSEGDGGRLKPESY
Description: Inhibition of TPA-induced PDCD4 degradation in human MCF7 cells at 1 uM treated 30 mins before TPA challenge measured after 6 hrs by Western blot analysis relative to TPA treated control. The class given is cell-based. The gist of the method:
(§2)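 MCF-7 seeded at 100,000 cells/well, grown 24 h, then given cryptocaryol analogues (1 μM) or rapamycin (10 nM). TPA (20 nM) added 30 min later. After a further 6 h, cells scraped and lysed in RIPA. Lysate run on 12% SDS-PAGE, blotted to PVDF, probed for PDCD4 and β-actin, chemiluminescence detection. Signal expressed relative to cells given TPA alone.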

Assay [5] relates to HT-29. Briefly: Potentiation of 5-fluorouracil-induced cytotoxicity against human HT-29 cells after 72 hrs by MTT assay in absence of TPA. It counts as functional, cell-based.
The target in assay [6] is T1, Programmed cell death protein 4 (Homo sapiens). Description: Inhibition of TPA-induced PDCD4 degradation in human MCF7 cells at 10 nM treated 30 mins before TPA challenge measured after 6 hrs by Western blot analysis relative to TPA treated control. The class given is cell-based. The gist of the method: as §2
(In western blotting, separated proteins are transferred to a membrane and probed.)

For assay [7], the system named is HT-29. Briefly: Potentiation of 5-fluorouracil-induced cytotoxicity against human HT-29 cells after 72 hrs by MTT assay in absence of TPA.
The test system of assay [8] is HT-29. Description: Potentiation of camptothecin-induced cytotoxicity against human HT-29 cells after 72 hrs by MTT assay in presence of TPA. It counts as functional, cell-based.
For assay [9], the system named is HT-29. Briefly: Potentiation of digitoxin-induced cytotoxicity against human HT-29 cells after 72 hrs by MTT assay in absence of TPA. The class given is functional, cell-based. The gist of the method: (§3)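 HT-29 cells pretreated for 12 h with cryptocaryol at 1 μM, with rapamycin at 10 nM as the reference stabilizer, then exposed to digitoxin over a concentration range without TPA. The read-out was the digitoxin IC50 under the combination.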

Assay [10] relates to HT-29. Description: Potentiation of camptothecin-induced cytotoxicity against human HT-29 cells after 72 hrs by MTT assay in absence of TPA. The class given is functional, cell-based.
Assay [11] has as its system MCF7. Description: Potentiation of camptothecin-induced cytotoxicity against human MCF7 cells at 1 uM treated 30 mins before TPA challenge measured after 72 hrs by MTT assay. The class given is functional, cell-based.
Assay [12] deals with HT-29. Description: Potentiation of camptothecin-induced cytotoxicity against human HT-29 cells at 1 uM after 72 hrs by MTT assay in presence of TPA. It counts as functional, cell-based.
The subject of assay [13] is HT-29. Description: Potentiation of camptothecin-induced cytotoxicity against human HT-29 cells at 1 nM to 10 uM after 72 hrs by MTT assay. The class given is functional, cell-based.
The subject of assay [14] is HT-29. Description: Potentiation of digitoxin-induced cytotoxicity against human HT-29 cells at 1 nM to 10 uM after 72 hrs by MTT assay. It counts as functional, cell-based.
Assay [15] deals with HT-29. Briefly: Potentiation of camptothecin-induced cytotoxicity against human HT-29 cells at 1 uM after 72 hrs by MTT assay in absence of TPA. It counts as functional, cell-based.
Assay [16] deals with HT-29. Description: Potentiation of digitoxin-induced cytotoxicity against human HT-29 cells at 1 uM after 72 hrs by MTT assay in absence of TPA. It counts as functional, cell-based. Put shortly: as §3
Assay [17] concerns HT-29. Description: Potentiation of 5-fluorouracil-induced cytotoxicity against human HT-29 cells after 72 hrs by MTT assay in presence of TPA. It counts as functional, cell-based.
The subject of assay [18] is MCF7. Briefly: Potentiation of digitoxin-induced cytotoxicity against human MCF7 cells at 1 nM to 10 uM after 72 hrs by MTT assay. It counts as functional.
In assay [19] the test system is MCF7. Briefly: Potentiation of camptothecin-induced cytotoxicity against human MCF7 cells at 1 nM to 10 uM after 72 hrs by MTT assay. It counts as functional.

With `CCCCCCCCCCCCCCC[C@H](O)C[C@@H](O)C[C@@H](O)C[C@@H](O)C[C@@H](O)CCO`, the figures for the IC50 (in the assay with MCF7 [1]; with HT-29 [2]; in assay [3]) were greater than 500 µM, greater than 1500 µM and greater than 1500 µM, respectively. The Ratio in assay [4] was determined as 1.8.
As to `CO[C@H]1C[C@@H]2CC[C@@H](C)[C@@](O)(O2)C(=O)C(=O)N2CCCC[C@H]2C(=O)O[C@H]([C@H](C)C[C@@H]2CC[C@@H](O)[C@H](OC)C2)CC(=O)[C@H](C)/C=C(\C)[C@@H](O)[C@@H](OC)C(=O)[C@H](C)C[C@H](C)/C=C/C=C/C=C/1C`, the outcome in the assay on HT-29 [5], in the assay on HT-29 [7], in the assay with HT-29 [8], in the assay on HT-29 [9] and in the assay with HT-29 [10] was inactive. In addition, in assay [6], the Ratio worked out at 6.6.
Consider `CCCCCCCCCCCCCCC[C@@H](C[C@H](O)C[C@H](O)C[C@H](O)C[C@H](O)C[C@@H]1CC=CC(=O)O1)OC(C)=O`, for which the 50% inhibitory concentration (IC50) with MCF7 [1] amounted to 13.3 µM; with HT-29 [2] it was 4.9 µM; in assay [3] it was 7.8 µM. In [4], the Ratio is 1.9.
As for `CCCCCCCCCCCCCCC[C@@H](C[C@@H](O)C[C@@H](O)C[C@@H](O)C[C@@H](O)CCO)OC(C)=O`, the IC50 in the assay with MCF7 [1] was 162 µM; in the assay with HT-29 [2] it was 1280 µM; in assay [3], greater than 1000 µM. Besides, the Ratio in assay [4] came to 2.8.
As for `CCCCCCCCCCCCCCC[C@@H](C[C@@H](O)C[C@@H](O)C[C@@H](O)C[C@@H](O)C[C@H]1CC=CC(=O)O1)OC(C)=O`, the result with MCF7 [11], in the assay with HT-29 [5], in the assay with HT-29 [12], in the assay on HT-29 [13], in the assay on HT-29 [14] and with HT-29 [15] was inactive. The result in the assay on HT-29 [16] and with HT-29 [17] was inactive. The half-inhibitory concentration (IC50) in the assay on MCF7 [1] was found to be 5.8 µM; in the assay on HT-29 [2], 2.9 µM; in assay [3], 3.8 µM. Also, the CI in the assay on MCF7 [18] stood at 1.04; in the assay with MCF7 [19], 1.12. The Ratio in [4] stood at 4.5.
Turning to `CCCCCCCCCCCCCCC[C@H](C[C@H](O)C[C@H](O)C[C@H](O)C[C@H](O)C[C@@H]1CC=CC(=O)O1)OC(C)=O`, the 50% inhibitory concentration (IC50) came to 9 µM in the assay with MCF7 [1], 2.4 µM in the assay on HT-29 [2] and 4 µM in assay [3]. Moreover, in assay [4], the Ratio was determined as 3.6.
Turning to `CCCCCCCCCCCCCCC[C@@H](O)C[C@H](O)C[C@H](O)C[C@H](O)C[C@H](O)C[C@@H]1CC=CC(=O)O1`, the IC50 with MCF7 [1] came out at 25.8 µM; with HT-29 [2] it was 4.1 µM; in [3], 7.9 µM. The Ratio in assay [4] is 3.8.
Consider `CCCCCCCCCCCCCCC[C@H](O)C[C@@H](O)C[C@@H](O)C[C@@H](O)C[C@@H](O)C[C@H]1CC=CC(=O)O1`, for which the outcome in the assay on HT-29 [12], with HT-29 [13], in the assay with HT-29 [14], with HT-29 [15] and with HT-29 [16] was inactive. Moreover, the values for the concentration for half-maximal inhibition (IC50) (with MCF7 [1]; with HT-29 [2]; in assay [3]) were 8.1 µM, 4.2 µM and 5.4 µM, respectively. For the same compound, the values for the CI with MCF7 [18] and in the assay on MCF7 [19] were 1.34 and 0.78, respectively. Moreover, the Ratio in assay [4] turned out to be 3.6.

In general, IC50 refers to the point on the concentration scale where inhibition reaches its midpoint. Read a low IC50 as greater potency in that assay.
